Results reported in ChEMBL document CHEMBL1134834, “Quinoxalinylethylpyridylthioureas (QXPTs) as potent non-nucleoside HIV-1 reverse transcriptase (RT) inhibitors. Further SAR studies and identification of a novel orally bioavailable hydrazine-based antiviral agent” (J Med Chem, 2001).

Key:
[1] = molecular target: T1, Human immunodeficiency virus type 1 reverse transcriptase (Human immunodeficiency virus 1, UniProt Q72547); assay: Inhibition of HIV-1 wild-type RT
Mus musculus [2] = organism: Mus musculus; assay: Cytotoxicity on NSO murine cell line (O.D.=0.125+/-0.015); assay type: functional; settings: read-out: TC50 (the source's name)
Homo sapiens = organism: Homo sapiens; assay: (§1) Cytotoxicity on normal human lymphocytes(HL) (O.D.=0.114+/-0.01); assay type: functional; settings: read-out: TC50 (the source's name)
[3] = molecular target: Human immunodeficiency virus type 1 reverse transcriptase (Human immunodeficiency virus 1, UniProt Q72547, V106A); assay: Inhibition of HIV-1 Mutant HIV-1 RT enzymes containing the single amino acid substitution V106A
Daudi [4] = assay: Cytotoxicity on Daudi Human(DH) cell line (O.D.=0.129+/-0.018); assay type: functional; settings: read-out: TC50 (the source's name)
CEM-SS [5] = assay: (§2) Concentration which results in 50% survival of uninfected untreated control CEM-SS cells (cytotoxicity of the compound); assay type: functional, cell-based; settings: Homo sapiens, read-out: IC50 (the source's name)
[6] = Selectivity index (IC50/EC50) was determined in C8166 cells; assay type: functional
C8166 [7] = assay: (§3) Concentration which results in 50% survival of uninfected untreated control C8166 cells (cytotoxicity of the compound); assay type: functional, cell-based; settings: Homo sapiens
In short: (§4)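 Toxicity in uninfected C8166 cells by MTT reduction to formazan, read spectrophotometrically.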

C8166 [8] = assay: Synergistic antiviral activity of AZT (DDI) with the compound, against HIV-IIIB in C8166 cells; assay type: functional, cell-based; settings: Homo sapiens
In short: (§5)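 C8166 cells infected with HIV-IIIB and treated with compound combined with AZT (or DDI). Combination index calculated by the Chou-Talalay multiple drug effect analysis under both mutually exclusive and mutually nonexclusive assumptions.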

[9] = Selectivity index (IC50/EC50) was determined in CEM-SS cells; assay type: functional
In short: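 CEM-SS (T4 lymphocyte) cells infected with wild-type HIV-1 were scored for protection from virus-induced cell death. […] SI = IC50/EC50. An AZT-treated positive control was run in parallel under identical conditions.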

[10] = molecular target: Human immunodeficiency virus type 1 reverse transcriptase (Human immunodeficiency virus 1, UniProt Q72547, Y181I); assay: Inhibition of HIV-1 Mutant HIV-1 RT enzymes containing the single amino acid substitution Y181I
NIH3T3 [11] = assay: Cytotoxicity on 3T3 fibroblasts (3T3F) murine cell line (O.D.=0.131+/-0.014); assay type: functional; settings: Mus musculus, read-out: TC50 (the source's name)
[12] = molecular target: Human immunodeficiency virus type 1 reverse transcriptase (Human immunodeficiency virus 1, UniProt Q72547, K103N); assay: Inhibition of HIV-1 Mutant HIV-1 RT enzymes containing the single amino acid substitution K103N
[13] = tested on: Human immunodeficiency virus 1; assay: Concentration which produces a 50% survival of HIV-1 infected cells relative to uninfected control C8166 cells; assay type: functional, organism-based; settings: Human immunodeficiency virus 1, C8166
C8166 [14] = assay: Antiviral activity alone against HIV-IIIB in C8166 cells; assay type: functional, cell-based; settings: Homo sapiens
In short: (§6)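 C8166 CD4+ T-cell line (HTLV-I genome, only tat expressed) acutely infected with lymphocytotropic HIV-1 IIIB. […] Read-out is HIV-p24 antigen in supernatants. AZT positive control was run at the same time. SI = IC50/EC50.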

[15] = molecular target: Human immunodeficiency virus type 1 reverse transcriptase (Human immunodeficiency virus 1, UniProt Q72547, Y188L); assay: Inhibition of HIV-1 Mutant HIV-1 RT enzymes containing the single amino acid substitution Y188L
[16] = molecular target: T1, Human immunodeficiency virus type 1 reverse transcriptase; assay: Inhibition of HIV-1 Mutant HIV-1 RT enzymes containing the single amino acid substitution […]
C8166 [17] = assay: Synergistic antiviral activity with AZT (DDI), against HIV-IIIB in C8166 cells; assay type: functional, cell-based; settings: Homo sapiens; in short: as §5
CEM-SS [18] = assay: Concentration which produces a 50% survival of HIV-1 infected cells relative to uninfected control CEM-SS cells (in vitro anti-HIV activity); assay type: functional, cell-based; settings: Homo sapiens
In short: (§7)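 CEM-SS T4 lymphocytes infected with wild-type HIV-1. Protection from virus-induced cell death is scored against an AZT-treated positive control run under identical conditions. […] SI = IC50/EC50.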

Daudi [19] = assay: cytotoxicity on Daudi Human(DH) cell line (O.D.=0.129+/-0.018); assay type: functional; settings: read-out: TC50 (the source's name)
[20] = tested on: Human immunodeficiency virus 1; assay: Inhibition of HIV-1-p24 antigen production in monocyte-macrophages (in vitro anti-HIV-1 activity); assay type: functional, organism-based
In short: (§8)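 Macrophages from adherent PBMC (10^6/mL, RPMI-1640 with 20% heat-inactivated FCS), 10^5 per well, >95% pure, infected with monocytotropic HTLV-III Ba-L. Antiviral activity read 14 days after infection. […] SI = IC50/EC50. AZT control run in parallel.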

[21] = cytotoxicity on normal human lymphocytes(HL) (O.D.=0.114+/-0.01); settings: read-out: TC50 (the source's name)
NIH3T3 [22] = assay: cytotoxicity on 3T3 fibroblasts (3T3F) murine cell line (O.D.=0.131+/-0.014); assay type: functional; settings: Mus musculus, read-out: TC50 (the source's name)
CEM-SS [23] = assay: as §2; assay type: cell-based; settings: Homo sapiens
[24] = tested on: Human immunodeficiency virus 1; assay: Inhibition of HIV-1-p24 antigen production in monocyte-macrophages (cytotoxicity of the compound); assay type: organism-based; in short: as §8
Mus musculus [25] = organism: Mus musculus; assay: cytotoxicity on NSO murine cell line (O.D.=0.125+/-0.015); assay type: functional; settings: read-out: TC50 (the source's name)
[26] = Selectivity index between IC50 of HIV-1-p24 and EC50 of HIV-1-p24 (IC50/EC50); assay type: functional; in short: as §8
[27] = (§9) Selectivity index was determined in C8166 cells; assay type: functional; in short: as §6
C8166 [28] = assay: as §3; assay type: cell-based; settings: Homo sapiens; in short: as §4
[29] = as §1; assay type: functional; settings: read-out: TC50 (the source's name)
[30] = Selectivity index was determined in CEM-SS cells; assay type: functional; in short: as §7
C8166 [31] = assay: as §9; assay type: functional, Homo sapiens; in short: as §6
[32] = Half life period was determined after subcutaneous administration of a dose of 20 mg/kg in mice; assay type: ADME, organism-based; design: dose 20 mg/kg, route subcutaneous; settings: mouse, in vivo, sc
In short: (§10)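 Mice dosed at 20 mg/kg, either subcutaneously or orally; plasma drug level measured by HPLC with an internal standard; n = 3 per point. Cmax and tmax read from the concentration-time curves. Clearance assumes complete subcutaneous absorption. Elimination t1/2, Vd and AUC derived from plasma curves. Relative oral bioavailability computed as oral AUC over subcutaneous AUC.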

C8166 [33] = assay: Synergistic antiviral activity of AZT (DDI) with the compound, against HIV-IIIB in C8166 cells (combination index in association with DDI); assay type: functional, cell-based; settings: Homo sapiens; in short: as §5
Mus musculus [34] = assay: Area under curve was determined after subcutaneous administration of a dose of 20 mg/kg in mice; assay type: ADME, organism-based; design: dose 20 mg/kg, route subcutaneous; settings: in vivo, sc; in short: as §10
C8166 [35] = assay: Synergistic antiviral activity with AZT (DDI), against HIV-IIIB in C8166 cells (combination index in association with DDI); assay type: functional, cell-based; settings: Homo sapiens; in short: as §5
[36] = Bioavailability was determined after subcutaneous administration of a dose of 20 mg/kg in mice; assay type: ADME, organism-based; settings: mouse, in vivo, po, in the assay text read “oral” for “subcutaneous”; in short: as §10
Mus musculus [37] = assay: Volume distribution was determined after subcutaneous administration of a dose of 20 mg/kg in mice; assay type: ADME, organism-based; design: dose 20 mg/kg, route subcutaneous; settings: in vivo, sc; in short: as §10
NIH3T3 [38] = assay: Cytotoxicity against 3T3 fibroblasts (3T3F) murine cell line (O.D.=0.131+/-0.014); assay type: functional; settings: Mus musculus, read-out: TC50 (the source's name)
[39] = Half life period was determined after oral administration in mice; assay type: ADME, organism-based; settings: mouse, in vivo; in short: as §10
Mus musculus [40] = assay: Area under curve was determined after oral administration in mice; assay type: ADME, organism-based; settings: in vivo; in short: as §10
NSO = assay: Cytotoxicity against NSO murine cell line (O.D.=0.125+/-0.015); assay type: functional; settings: Mus musculus, read-out: TC50 (the source's name)
[41] = Cytotoxicity against normal human lymphocytes(HL) (O.D.=0.114+/-0.01); assay type: functional; settings: read-out: TC50 (the source's name)
C8166 [42] = assay: Concentration which produces a 50% survival of HIV-1 infected cells relative to uninfected control C8166 cell (in vitro anti-HIV activity); assay type: functional, cell-based; settings: Homo sapiens
[43] = Subcutaneous absorption was determined fter subcutaneous administration of a dose of 20 mg/kg in mice; assay type: ADME, organism-based; design: dose 20 mg/kg, route subcutaneous; settings: mouse, in vivo, sc; in short: as §10
Daudi [44] = assay: Cytotoxicity against Daudi Human(DH) cell line (O.D.=0.129+/-0.018); assay type: functional; settings: read-out: TC50 (the source's name)

SMILES	Ki [1]	CC50 (Mus musculus [2])	Ki [3]	CC50 (Daudi [4])	IC50 (C8166 [7])	EC50 (C8166 [8])	Ki [10]	CC50 (NIH3T3 [11])	Ki [12]	EC50 [13]	EC50 (C8166 [14])	Ki [15]	Ki [16]	EC50 (C8166 [17])	EC50 (CEM-SS [18])	EC50 [20]	IC50 [24]	also measured
O=c1c2cccn2c2ncccc2n1CCNC(=S)Nc1ccc(Br)cn1	0.009 µM	700 µM	0.05 µM	690 µM	11 µM	0.015 µM	0.4 µM	690 µM	0.25 µM	0.124 µM	0.124 µM	0.13 µM	0.095 µM	0.05 µM	0.0052 µM			CC50 (Homo sapiens): 680 µM; CC50 (CEM-SS [5]): > 2 µM; SI [6]: 89; SI [9]: >380
O=c1c2cccn2c2ccc(F)cc2n1CC/N=C(\S)Nc1ccc(Br)cn1	0.029 µM		0.04 µM		15 µM	0.085 µM	1 µM		0.65 µM	0.032 µM	0.066 µM	1.2 µM	0.7 µM	0.057 µM	0.063 µM	0.004 µM	49 µM	CC50 (Daudi [19]): 19 µM; CC50 [21]: 20 µM; CC50 (NIH3T3 [22]): 20 µM; SI [6]: 468; SI [9]: >3170; IC50 (CEM-SS [23]): > 200 µM; CC50 (Mus musculus [25]): 20 µM; SI [26]: 12200
CC(C)=CCN1Cc2c(Cl)ccc3[nH]c(=S)n(c23)C[C@@H]1C [TIVIRAPINE]										0.03 µM								SI [27]: 1670; IC50 (C8166 [28]): 50 µM
O=c1c2cccn2c2cccc(F)c2n1CC/N=C(\S)Nc1ccc(Br)cn1	0.009 µM	1000 µM	0.015 µM	1000 µM	200 µM	0.003 µM	0.2 µM	1000 µM	0.16 µM	0.025 µM	0.025 µM	0.2 µM	0.17 µM	0.002 µM	0.00047 µM	0.002 µM	17 µM	CC50 [29]: 960 µM; SI [30]: >43; CC50 (CEM-SS [5]): > 0.02 µM; SI [27]: 7990; SI [26]: 8800
S=C(NCCOc1nc2cc(Cl)ccc2n2cccc12)Nc1ccc(Br)cn1		> 1000 µM	0.12 µM	> 1000 µM	93 µM		0.09 µM	> 1000 µM	0.21 µM	0.025 µM		0.1 µM	0.12 µM					CC50 [29]: > 1000 µM; SI (C8166 [31]): 3720
O=C(NNc1nc2ccccc2n2cccc12)c1cnccn1	0.19 µM		0.8 µM		18 µM		2.5 µM				0.45 µM	1.8 µM	0.3 µM			0.2 µM	25 µM	half-life [32]: 1.5 h; EC50 (C8166 [33]): 0.098 µM; AUC (Mus musculus [34]): 48.7 nM hr-1 ml-1; EC50 (C8166 [35]): 0.14 µM; bioavailability [36]: 45%; Vd (Mus musculus [37]): 3 L/kg; CC50 (NIH3T3 [38]): 880 µM; half-life [39]: 1.4 h; AUC (Mus musculus [40]): 21.7 nM hr-1 ml-1; CC50 (NSO): 870 µM; CC50 [41]: 870 µM; EC50 (C8166 [42]): 0.4 µM; Tmax [43]: 2 h; CC50 (Daudi [44]): 860 µM
O=c1n(CCNC(=S)Nc2ccc(Br)cn2)c2ccccc2c2ccnn12	0.015 µM		0.33 µM				0.52 µM		0.021 µM			0.4 µM	0.1 µM					
O=c1c2cccn2c2c(F)cc(F)cc2n1CCNC(=S)Nc1ccc(Br)cn1	0.022 µM		0.03 µM				1.6 µM					0.45 µM	0.1 µM					
